From BindingDB's records for doi:10.1021/jm980077m (New York University Medical Center, 1998)
Values joined by “and” are separate entries in the source; they are usually repeats but may differ in a detail not shown here. Equal values may be shown once.

Target: T1, Alpha-1D adrenergic receptor (Homo sapiens, UniProt P25100)
T1 sequence (P25100 whole entry): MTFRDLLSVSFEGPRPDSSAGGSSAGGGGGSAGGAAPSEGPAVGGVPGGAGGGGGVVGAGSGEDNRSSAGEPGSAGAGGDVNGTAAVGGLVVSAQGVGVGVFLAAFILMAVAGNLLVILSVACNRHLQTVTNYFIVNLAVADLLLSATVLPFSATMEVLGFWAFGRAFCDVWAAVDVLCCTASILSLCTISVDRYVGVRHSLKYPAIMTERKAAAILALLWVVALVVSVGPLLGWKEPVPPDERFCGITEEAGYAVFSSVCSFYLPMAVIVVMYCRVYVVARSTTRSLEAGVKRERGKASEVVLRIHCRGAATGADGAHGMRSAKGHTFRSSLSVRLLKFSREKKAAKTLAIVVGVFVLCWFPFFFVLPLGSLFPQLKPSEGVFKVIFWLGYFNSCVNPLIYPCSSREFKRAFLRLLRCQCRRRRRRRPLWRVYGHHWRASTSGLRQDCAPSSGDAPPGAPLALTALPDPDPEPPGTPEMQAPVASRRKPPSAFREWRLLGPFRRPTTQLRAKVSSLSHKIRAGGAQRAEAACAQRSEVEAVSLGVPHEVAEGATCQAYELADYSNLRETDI
Test: Binding affinity determined by displacement of [3H]prazosin from alpha-1D adrenergic receptor
Method in brief: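 Radioligand displacement binding with [3H]prazosin at the alpha-1d adrenoceptor. Incubation ran 30 min, with 4 h used for one earlier reference compound. Results were expressed as pKi.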

CC1=NC(C)=C(C(=O)NCCCN2CCC(c3ccccc3)(c3ccccc3)CC2)C(c2ccc([N+](=O)[O-])cc2)C1C(N)=O (stereo unspecified) [2,6-Dimethyl-4-(4-nitro-phenyl)-1,4-dihydro-pyridine-3,5-dicarboxylic acid 3-amide 5-{[3-(4,4-diphenyl-piperidin-1-yl)-propyl]-amide}]
Ki: 224 nM and 223 nM
